The results in this text go back to ChEMBL document CHEMBL1148651, “Potent antitumor 9-anilinoacridines and acridines bearing an alkylating N-mustard residue on the acridine chromophore: synthesis and biological activity” (J Med Chem, 2006).

Assay [1] concerns CCRF-CEM. The assay can be described thus: Antiproliferative activity against human taxol resistant CCRF-CEM cell line. The class given is functional, cell-based. The procedure, abridged: (§1)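 Leukemic CCRF-CEM parent and resistant sublines were exposed for 72 h, then given phenazine methosulfate-XTT at 37 °C for 6 h. Absorbance was read at 450 and 630 nm. Six or seven concentrations were tested in duplicate, and IC50 came from median-effect plot analysis. Resistance fold is relative to the parent CCRF-CEM IC50.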

The test system of assay [2] is CCRF-CEM. The assay can be described thus: Antiproliferative activity against human CCRF-CEM cell line. The class given is functional, cell-based.
Assay [3] relates to MX1. The assay is described as follows: Antiproliferative activity against human MX1 cell line. The class given is functional, cell-based. In a few lines: (§2)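 Growth inhibition after 72 h continuous exposure. Solid tumour lines were read by sulforhodamine B. Six or seven concentrations per compound were tested in duplicate. IC50 came from median-effect (mass-action law) dose-effect analysis.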

The test system of assay [4] is CCRF-CEM. The assay can be described thus: Antiproliferative activity against human vinblastine resistant CCRF-CEM cell line. The class given is functional, cell-based. In a few lines:
as §1

The test system of assay [5] is HCT-116. The assay can be described thus: Antiproliferative activity against human HCT116 cell line. The class given is functional, cell-based. In a few lines: as §2
Assay [6] concerns A549. The assay is described as follows: Antiproliferative activity against human A549 cell line. The class given is functional, cell-based. In a few lines: as §2
Assay [7] relates to Mus musculus. The assay can be described thus: Toxicity against nude mouse xenografted with human MX1 cell line assessed as weight loss at 10 mg/kg, iv after 19 days. The class given is functional. On the technique in general: Xenograft models place foreign cells or tissue in a host animal.
In assay [8] the test system is MX1. The assay is described as follows: Antitumor activity against human MX1 cell line xenografted in nude mouse at 10 mg/kg, iv after 15 days. The class given is functional. In a few lines: (§3)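 Nude mice were implanted subcutaneously with MX-1 tumour tissue (50 µg) on day 0. Doses were given iv via the tail vein every 2 or 3 days (Q2D or Q3D schedules) in 20 µL DMSO plus 180 µL saline. Tumour volume was measured by caliper (length × width × height). Result is T/C (%) on the stated day.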

Assay [9] has as its system Mus musculus. The assay can be described thus: Toxicity against nude mouse xenografted with human MX1 cell line assessed as weight loss at 10 mg/kg, iv after 13 days. The class given is functional. The procedure, abridged: (§4)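 MX-1 xenograft nude mice were implanted with 50 µg tissue subcutaneously on day 0. They were treated iv by tail vein every 2 or 3 days in 20 µL DMSO plus 180 µL saline. Toxicity is the maximum body weight loss (%) relative to initial pretreatment body weight, on the day indicated.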

The test system of assay [10] is Mus musculus. The assay can be described thus: Toxicity against nude mouse xenografted with human MX1 cell line assessed as weight loss at 10 mg/kg, iv after 17 days. The class given is functional.
In assay [11] the test system is MX1. The assay is described as follows: Antitumor activity against human MX1 cell line xenografted in nude mouse at 1.5 mg/kg, iv after 14 days. The class given is functional. The procedure, abridged:
as §3

The subject of assay [12] is Mus musculus. The assay can be described thus: Toxicity against nude mouse xenografted with human MX1 cell line assessed as weight loss at 1.5 mg/kg, iv after 14 days. The class given is functional. In a few lines: as §4
The test system of assay [13] is Mus musculus. The assay can be described thus: Toxicity against nude mouse xenografted with human MX1 cell line assessed as weight loss at 2 mg/kg, iv after 12 days. The class given is functional. In a few lines: as §4
Assay [14] deals with MX1. The assay can be described thus: Antitumor activity against human MX1 cell line xenografted in nude mouse at 2 mg/kg, iv after 14 days. The class given is functional. The procedure, abridged:
as §3

In assay [15] the test system is MX1. The assay is described as follows: Antitumor activity against human MX1 cell line xenografted in nude mouse at 4 mg/kg, iv after 19 days. The class given is functional. The procedure, abridged: as §3
In assay [16] the test system is Mus musculus. The assay can be described thus: Toxicity against nude mouse xenografted with human MX1 cell line assessed as weight loss at 4 mg/kg, iv after 17 days. The class given is functional. In a few lines: as §4
Assay [17] deals with Mus musculus. The assay is described as follows: Toxicity against nude mouse xenografted with human MX1 cell line assessed as weight loss at 2 mg/kg, iv after 14 days. The class given is functional. The procedure, abridged:
as §4

Molecules are shown by their SMILES.

By IC50 is commonly meant the point on the concentration scale where inhibition reaches its midpoint. A high value points to a need for much substance. Turning to `ClCCN(CCCl)CCOc1cccc2cc3ccccc3nc12`, the IC50 in [1] turned out to be 117 nM; in [2], 37.6 nM; in assay [3], 70.8 nM; in assay [4] it was 163 nM; in assay [5], 94.9 nM; in assay [6] it was 137 nM.

On to `COc1cc(N)cc(Nc2c3ccccc3nc3c(OCCN(CCCl)CCCl)cccc23)c1`, for which the IC50 in assay [1] stood at 49.8 nM; in assay [2] it was 11.9 nM; in [3], 28.1 nM; in assay [4], 46.9 nM; in [5], 53.8 nM; in [6], 90.2 nM. Further, the Activity in [7] is reported as 10%; in assay [8] it was 96%; in assay [9], 15%; in assay [10], 10%.

Turning to `CC[C@]1(O)C[C@@H]2CN(CCc3c([nH]c4ccccc34)[C@@](C(=O)OC)(c3cc4c(cc3OC)N(C)[C@H]3[C@@](O)(C(=O)OC)[C@H](OC(C)=O)[C@]5(CC)C=CCN6CC[C@]43[C@@H]65)C2)C1` [VINBLASTINE], the 50% inhibitory concentration (IC50) stood at 28.7 nM in assay [1]; 0.4 nM in assay [2]; 2 nM in assay [3]; 207 nM in assay [4]; 0.7 nM in assay [5]; 1.1 nM in assay [6].

Take `CC(=O)O[C@H]1C(=O)[C@@]2(C)[C@H]([C@H](OC(=O)c3ccccc3)[C@]3(O)C[C@H](OC(=O)[C@H](O)[C@@H](NC(=O)c4ccccc4)c4ccccc4)C(C)=C1C3(C)C)[C@]1(OC(C)=O)CO[C@@H]1C[C@@H]2O` [PACLITAXEL]: the half-maximal inhibitory concentration (IC50) in [1] is 484 nM; in [2] it was 1.1 nM; in assay [3], 22.5 nM; in assay [4] it was 1730 nM; in assay [6], 2.1 nM.

Consider `COc1ccc(Nc2c3ccccc3nc3c(OCCN(CCCl)CCCl)cccc23)cc1N`, for which the IC50 turned out to be 57.5 nM in assay [1]; 12.3 nM in assay [2]; 24.1 nM in assay [3]; 60.1 nM in assay [4]; 48.2 nM in assay [5]; 118 nM in assay [6].

As for `Cc1cc(N)cc(Nc2c3ccccc3nc3c(OCCCCN(CCCl)CCCl)cccc23)c1`, the Activity is on record as 6% in [11] and 8% in assay [12]. Also, the IC50 came out at 61.1 nM in [1]; 3.7 nM in assay [2]; 10 nM in assay [3]; 54.5 nM in [4]; 9.1 nM in [5]; 8.9 nM in assay [6].

Turning to `ClCCN(CCCl)CCCCOc1cccc2cc3ccccc3nc12`, the IC50 worked out at 393 nM in assay [1]; 51.2 nM in [2]; 82 nM in assay [3]; 308 nM in [4]; 118 nM in [5]; 226 nM in assay [6].

For the compound `Cc1ccc(N)cc1Nc1c2ccccc2nc2c(OCCCCN(CCCl)CCCl)cccc12`, the IC50 in assay [1] was 57.8 nM; in [2], 4.3 nM; in assay [3] it was 9.2 nM; in assay [4], 42.3 nM; in assay [5] it was 13.6 nM; in assay [6], 15.4 nM. Besides, the values for the Activity in assay [13] and in assay [14] were 21% and 20%, respectively.

For the compound `COc1ccc(Nc2c3ccccc3nc3c(OCCCCN(CCCl)CCCl)cccc23)cc1N`, the 50% inhibitory concentration (IC50) in assay [1] is 89.9 nM; in [2] it was 5.9 nM; in [3], 5.6 nM; in assay [4], 86.5 nM; in assay [5], 8.3 nM; in assay [6], 19 nM.

Take `Nc1cc(CO)cc(Nc2c3ccccc3nc3c(OCCCCN(CCCl)CCCl)cccc23)c1`: the 50% inhibitory concentration (IC50) in assay [1] was found to be 40.5 nM; in [2] it was 4.2 nM; in assay [3], 2.4 nM; in [4] it was 111 nM; in [5] it was 9.5 nM; in [6], 5.3 nM.

Take `OCc1cc(O)cc(Nc2c3ccccc3nc3c(OCCN(CCCl)CCCl)cccc23)c1`: the concentration for half-maximal inhibition (IC50) in assay [1] is 139 nM; in assay [2], 6.9 nM; in assay [3], 58 nM; in assay [4] it was 152 nM; in assay [5], 125 nM; in assay [6], 108 nM.

As for `Cc1ccc(N)cc1Nc1c2ccccc2nc2c(OCCN(CCCl)CCCl)cccc12`, the half-maximal inhibitory concentration (IC50) was 46.5 nM in assay [1]; 8 nM in assay [2]; 7.1 nM in assay [3]; 31.2 nM in [4]; 9 nM in assay [5]; 31.6 nM in assay [6].

As for `Cc1cc(N)cc(Nc2c3ccccc3nc3c(OCCN(CCCl)CCCl)cccc23)c1`, the IC50 in assay [1] was 21.7 nM; in assay [2], 4.1 nM; in [3] it was 21.9 nM; in assay [4] it was 18.8 nM; in assay [5], 23.2 nM; in assay [6] it was 44.9 nM. Moreover, the Activity is given as 79% in assay [15] and 15% in assay [16].

As to `OCc1cc(O)cc(Nc2c3ccccc3nc3c(OCCCCN(CCCl)CCCl)cccc23)c1`, the concentration for half-maximal inhibition (IC50) is 117 nM in assay [1]; 5.9 nM in [2]; 7.2 nM in assay [3]; 338 nM in assay [4]; 9.1 nM in assay [5]; 25.1 nM in [6].

In the case of `ClCCN(CCCl)CCCOc1cccc2cc3ccccc3nc12`, the half-inhibitory concentration (IC50) amounted to 150 nM in assay [1]; 35.3 nM in assay [2]; 82.7 nM in assay [3]; 253 nM in [4]; 135 nM in [5]; 166 nM in [6].

As for `CCOC(=O)Nc1cc(CO)cc(Nc2c3ccccc3nc3c(OCCN(CCCl)CCCl)cccc23)c1`, the half-inhibitory concentration (IC50) in assay [1] came to 126 nM; in assay [2], 25.7 nM; in assay [3] it was 55.5 nM; in [4], 231 nM; in [5] it was 59.5 nM; in assay [6], 94 nM.

Regarding `Nc1cc(CO)cc(Nc2c3ccccc3nc3c(OCCN(CCCl)CCCl)cccc23)c1`, the half-maximal inhibitory concentration (IC50) in assay [1] turned out to be 63.3 nM; in assay [2], 6.7 nM; in assay [3], 6.6 nM; in assay [4] it was 126 nM; in assay [5] it was 7.7 nM; in [6], 32.4 nM.

Take `COc1cc(N)cc(Nc2c3ccccc3nc3c(OCCCCN(CCCl)CCCl)cccc23)c1`: the half-inhibitory concentration (IC50) in assay [1] was found to be 43.9 nM; in assay [2], 4.2 nM; in [3], 5.6 nM; in assay [4], 51.3 nM; in assay [5], 13.8 nM; in assay [6] it was 19 nM. Besides, the Activity in [14] amounted to 77%; in [17], 8%.

In assay [6], `Nc1cc(CO)cc(Nc2c3ccccc3nc3ccccc23)c1` had a 50% inhibitory concentration (IC50) of 47 nM.
